Published values collected from several papers.
Compare with care: the assays were run in different laboratories.
Organism: Staphylococcus aureus

With `Oc1c(Cl)cc(Cl)cc1-c1[nH]c(Cl)c(Cl)c1Cl` the MIC was 0.29 µM (microbial growth; ATCC29213 MSSA).
`CO[C@@H]1[C@@H](OC(N)=O)[C@@H](O)[C@H](Oc2ccc3c(O)c(NC(=O)c4ccc(O)c(CC=C(C)C)c4)c(=O)oc3c2C)OC1(C)C` has an MIC of 0.25 µg/mL (microbial growth; MRSA; drug-resistant strain, clinical isolate).
With `CN[C@H](CC(C)C)C(=O)N[C@H]1C(=O)N[C@@H](CC(N)=O)C(=O)N[C@H]2C(=O)N[C@H]3C(=O)N[C@H](C(=O)N[C@H](C(=O)O)c4cc(O)cc(O)c4-c4cc3ccc4O)[C@H](O)c3ccc(c(Cl)c3)Oc3cc2cc(c3O[C@@H]2O[C@H](CO)[C@@H](O)[C@H](O)[C@H]2O[C@H]2C[C@](C)(N)[C@H](O)[C@H](C)O2)Oc2ccc(cc2Cl)[C@H]1O` the MBC was 0.67 µM (microbial killing, broth dilution; MRSA; drug-resistant strain).
`C[C@H]1COc2c(N3CCN(C)CC3)c(F)cc3c(=O)c(C(=O)O)cn1c23` has an MBC of 0.48 µg/mL (microbial killing; ATCCBAA1717 MRSA).
`O=c1ccc2nc3ccc(OCc4ccc([N+](=O)[O-])o4)cc3oc-2c1` has an MIC of greater than 32 µg/mL (microbial growth; 24 h).
With `COc1c(N2CC3CCCNC3C2)c(F)cc2c(=O)c(C(=O)OCc3cnc([N+](=O)[O-])s3)cn(C3CC3)c12` (stereo not drawn) the MIC was 0.09 µM (microbial growth; ATCC29213).
For `CN[C@H](CC(C)C)C(=O)N[C@H]1C(=O)N[C@@H](CC(N)=O)C(=O)N[C@H]2C(=O)N[C@H]3C(=O)N[C@H](C(=O)N[C@H](C(=O)O)c4cc(O)cc(O)c4-c4cc3ccc4O)[C@H](O)c3ccc(c(Cl)c3)Oc3cc2cc(c3O[C@@H]2O[C@H](CO)[C@@H](O)[C@H](O)[C@H]2O[C@H]2C[C@](C)(N)[C@H](O)[C@H](C)O2)Oc2ccc(cc2Cl)[C@H]1O`, the MBC was 1.95 µg/mL (microbial killing; ATCCBAA1717 MRSA).
`C[C@@H]1CN2c3c(cc4c(N5C(=O)OC[C@@H]5C)noc4c3F)CC3(C(=O)NC(=O)NC3=O)[C@H]2[C@H](C)O1` has an MIC of 1 µg/mL (microbial growth, broth dilution; ATCC29213).
`COc1c(N2C[C@@H]3CCCN[C@@H]3C2)c(F)cc2c(=O)c(C(=O)O)cn(C3CC3)c12` gave an MIC of 0.07 µM (microbial growth; ATCC29213).
